Source: PubChem (several laboratories)
Rows were chosen to be rich in hits. Some 1.2% of all compounds tested hit in one or more screens of this group.
HKDC1 inhibitor = HKDC1 hexokinase inhibitors, primary screen, biochemical, fluorescence, uHTS; Q2TB90; recombinant HKDC1, G6PDH/diaphorase resazurin coupled fluorescence; inhibition, % at 20 µM; 340,000 compounds, 0.16% hits; AID 493160, 2011;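 active means inhibition above about 35% when tested at 20 µM, limit read from the data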;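 further: plate controls were DMSO wells with enzyme for no effect and DMSO wells lacking enzyme for full effect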
Target sequence (Q2TB90 whole entry, looked up): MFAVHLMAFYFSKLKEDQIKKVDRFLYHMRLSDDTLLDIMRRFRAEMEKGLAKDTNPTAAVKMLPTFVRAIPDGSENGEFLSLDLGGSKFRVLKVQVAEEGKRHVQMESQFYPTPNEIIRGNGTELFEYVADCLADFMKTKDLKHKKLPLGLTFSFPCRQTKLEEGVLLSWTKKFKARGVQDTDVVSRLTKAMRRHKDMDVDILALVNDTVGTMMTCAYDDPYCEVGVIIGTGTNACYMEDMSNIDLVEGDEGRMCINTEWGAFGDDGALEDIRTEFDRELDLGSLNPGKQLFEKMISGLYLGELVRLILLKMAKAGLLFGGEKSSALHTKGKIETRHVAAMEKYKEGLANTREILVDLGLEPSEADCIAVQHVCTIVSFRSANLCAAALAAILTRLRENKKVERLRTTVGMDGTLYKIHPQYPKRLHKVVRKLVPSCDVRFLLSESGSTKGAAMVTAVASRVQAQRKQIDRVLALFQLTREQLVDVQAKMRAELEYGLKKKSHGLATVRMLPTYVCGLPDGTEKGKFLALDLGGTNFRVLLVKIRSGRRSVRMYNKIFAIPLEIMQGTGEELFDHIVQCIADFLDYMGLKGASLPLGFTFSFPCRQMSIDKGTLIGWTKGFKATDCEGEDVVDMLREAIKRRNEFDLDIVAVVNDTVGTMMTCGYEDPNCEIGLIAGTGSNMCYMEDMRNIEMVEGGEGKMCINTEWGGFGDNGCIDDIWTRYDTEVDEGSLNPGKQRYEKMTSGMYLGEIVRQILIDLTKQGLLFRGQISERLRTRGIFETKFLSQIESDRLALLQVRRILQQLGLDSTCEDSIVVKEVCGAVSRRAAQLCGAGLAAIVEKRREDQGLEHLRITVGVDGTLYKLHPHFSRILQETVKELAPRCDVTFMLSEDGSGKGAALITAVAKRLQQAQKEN
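Test system: HK5 enzyme. Quantity: 5 µg/mL HK5 final. Reagent: glucose and ATP substrates. Schedule: 90 min reaction incubation at room temperature, dark. Technique: resazurin-to-resorufin fluorescence via G6PDH and diaphorase coupling, 525/613 nm. Control set: DMSO wells with and without enzyme mix.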
PfGluPho inh = PfG6PD enzyme inhibitors, primary screen, biochemical, fluorescence intensity, uHTS | inhibition, % at 20 µM | PfGluPho enzyme, NADPH resazurin-diaphorase fluorescence | 350,000 compounds, 0.78% hits | glucose-6-phosphate dehydrogenase-6-phosphogluconolactonase (Plasmodium falciparum 3D7);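 active means inhibition reaching at least a set limit at 20 µM in the primary screen, cut at about 59% in these data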;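 further: 0% = DMSO wells with substrate and 100% = DMSO wells lacking glucose-6-phosphate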
Tb hexokinase = Trypanosoma brucei hexokinase 1 inhibitors, primary screen, biochemical, G6PDH-coupled NADH absorbance, MLSCN library | hexokinase 1 [Trypanosoma brucei] | recombinant TbHK1, G6PDH-coupled NADH A340 | inhibition, % at 10 µM | 220,000 compounds, 0.11% hits | AID 1430, 2008;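 active means inhibition of 50% or more in the single-dose primary screen; inactive means inhibition below 50%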
G6PDH CS = L. mesenteroides G6PDH inhibitors, counter-screen for G6PDH-coupled screening assays, biochemical, Leuconostoc mesenteroides enzyme | glucose-6-phosphate dehydrogenase [Leuconostoc mesenteroides] | 200,000 compounds, 0.12% hits | inhibition, % at 5 µM | Purified L. mesenteroides G6PDH, diaphorase/resazurin coupled fluorescence, 45 min; in the data active means inhibition above about 50%
Diaphorase inh = diaphorase inhibitors and chemical oxidizers, primary screen, counter-screen for diaphorase-coupled primary assays, biochemical, uHTS, resorufin fluorescence; diaphorase resazurin-to-resorufin fluorescence, NADH, 16 min; bacterial (C. kluyveri) enzyme, not human; inhibition, % at 20 µM; 190,000 compounds, 0.69% hits; AID 1217, 2008;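 active means primary screen inhibition at 20 µM above a set limit, cut at about 50% in these data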;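 further: plate controls were DMSO with full reaction for no effect and wells lacking NADH for full effect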
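Assay system: diaphorase enzyme from Clostridium kluyveri. Quantity: enzyme working solution with 0.14 U/mL diaphorase. Schedule: reaction incubation of 16 min at room temperature. Technique: resorufin fluorescence, excitation 544 nm, emission 590 nm. Controls: No-NADH positive control and DMSO neutral control.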
An asterisk follows results filed as active; / = no result given.

SMILES | HKDC1 inhibitor | PfGluPho inh | Tb hexokinase | G6PDH CS | Diaphorase inh
Cc1ccc(CN(Cc2cc3cc4c(cc3[nH]c2=O)OCCO4)Cc2nnnn2Cc2ccco2)cc1 | 22 | 29 | -18 | 19 | 58*
COC(=O)c1ccc2c(c1O)C(=O)c1ccccc1C2=O | 18 | -18 | -9 | 53* | 11
Cc1ccc(CC#N)c(-c2c(CC#N)ccc(C)c2C)c1C | / | 5 | / | / | /
O=C(O)CCc1nc(-c2ccccc2)c(-c2ccccc2)o1 | / | / | / | 1 | 80*
Cc1cccc(OCC(=O)NC(=S)NNC(=O)c2ccncc2)c1 | -6 | 77* | / | / | /
COc1ccc(CCNC(=O)c2ccc3nc(-c4ccco4)c(-c4ccco4)nc3c2)cc1OC | 27 | 62* | -4 | 16 | 66*
O=S(=O)(c1ccc(F)c(F)c1)N1CCCCCCC1 | / | -9 | / | / | /
O=C(N/N=C/c1c(O)ccc2ccccc12)c1ccc[n+](CCO)c1 | -15 | -45 | -11 | -18 | 54*
NNC(=O)c1cc(O)c(O)c(O)c1 | 14 | 58 | 17 | 9 | 65*
C[C@H]1Cn2cnc(C(=O)Nc3cccc(Cl)c3)c2C(=O)N1 | / | -13 | / | / | /
CN(C)NC(=S)Nc1ccc2nc(-c3ccccn3)c(-c3ccccn3)nc2c1 | 11 | -11 | -20 | -27 | 36
CC(=NNC(=S)N1CCC1)c1ccccn1 | -39 | 50 | / | / | /
COc1ccccc1CNC(=O)CN1C(=O)c2ccc([N+](=O)[O-])cc2C1=O | 4 | 5 | / | / | /
Cc1cc2cc(CCNC(=O)C(=O)c3c[nH]c4ccccc34)c(=O)[nH]c2cc1C | 27 | 27 | -1 | 1 | 70*
C=CCOc1c(Cl)cc(CNc2ccc(C)c(Cl)c2)cc1OC | / | / | 5 | 3 | 17
CCCOc1ccc(/C=C/C(=O)Nc2ccc([N+](=O)[O-])cc2)cc1 | 0 | 24 | -13 | 13 | 20
COC(=O)c1ccc(-c2ccc(C(c3c(C)[nH][nH]c3=O)c3c(C)[nH][nH]c3=O)o2)cc1 | 7 | 35 | -11 | 24 | 68*
CCCCn1c(NC(=O)c2ccco2)c(S(=O)(=O)c2ccc(C)cc2)c2nc3ccccc3nc21 | 8 | 2 | -4 | 38 | 69*
CCCCn1c(=O)[nH]c2nc3cc(N)ccc3nc2c1=O | 17 | 38 | 3 | 17 | 67*
CN(C(=S)Nc1ccccc1)c1ccccc1 | 10 | 4 | -4 | 4 | 9
N#Cc1c(-c2cccc(Br)c2)cc(-c2ccco2)[nH]c1=O | 6 | -8 | 5 | 6 | 67*
CN1CC(=O)N(CC(=O)NCCc2ccc(F)cc2)c2ccccc2C1=O | -1 | 0 | -8 | -4 | 15
COC(=O)c1c(NC(=O)CSc2nc3ccccc3c(=O)n2Cc2ccco2)sc(C)c1C | 9 | -3 | -12 | -36 | 18
O=C(NCc1ccccc1CN1CCCC1)c1ccc(Cl)c(N2CCCC2=O)c1 | -7 | -8 | / | / | /
Cc1cc(Cl)ccc1OC(C)C(=O)Nc1cccc(S(=O)(=O)N2CCOCC2)c1 (stereo not drawn) | / | 10 | / | / | /
SMILES | HKDC1 inhibitor | PfGluPho inh | Tb hexokinase | G6PDH CS | Diaphorase inh
Cc1nc2c(C(=O)NCCC3=CCCCC3)c[nH]n2c(=O)c1Cl | 21 | 18 | 14 | -3 | 54*
CCC/C=C/c1ccc(CN2C(C)C(=O)N(Cc3cn(CCC4OCCO4)nn3)CCS2(=O)=O)cc1 (stereo not drawn) | / | -7 | / | / | /
Cc1ccc(C)c(S(=O)(=O)N2CCCC2CNC(=O)C(=O)NC2CCCC2)c1 (stereo not drawn) | -1 | 4 | / | / | /
Cc1cc2cc(CCNC(=O)c3ccc(C)c([N+](=O)[O-])c3)c(=O)[nH]c2cc1C | 29 | -20 | 1 | 19 | 72*
Cc1cc(C)cc(NS(=O)(=O)c2ccc3c(c2)C(C)(C)C(=O)N3C)c1 | -1 | 12 | / | / | /
CN(C)c1ccc2nc3c(=O)[nH]c(=O)nc-3n(CC(O)C(O)C(O)CO)c2c1 (stereo not drawn) | -1 | 12 | / | / | /
O=C(CSc1nnc(-c2ccncc2)o1)Nc1cc(F)ccc1F | -1 | -7 | / | / | /
CC1CCC(NC(=O)CCS(=O)(=O)c2ccc3c(c2)NC(=O)C(C)S3)CC1 (stereo not drawn) | -3 | -6 | / | / | /
CCOC(=O)C1=C(COC(=O)CNS(=O)(=O)c2c(F)cc(F)cc2Br)NC(=O)NC1C (stereo not drawn) | -6 | -1 | / | / | /
Cc1cc(=O)n2cccc(O)c2n1 | -3 | 21 | -7 | 56* | 63*
CCC(C)c1ccc(OCc2ccc(C(=O)O)o2)cc1 (stereo not drawn) | 8 | -34 | / | / | /
COC1=C(C)C(=O)C2=C(C1=O)C1C3CC4=C(C(=O)C(OC)=C(C)C4=O)C(CNC(=O)C(C)=O)N3C(C#N)C(C2)N1C (stereo not drawn) | 60* | 120* | / | / | /
Cc1c(C(=O)c2ccc(Cl)cc2[N+](=O)[O-])c2ccccn2c1CCC#N | 1 | 12 | -14 | -1 | 64*
Cn1cccc1/C=N/n1c(-c2ccc(Cl)cc2Cl)n[nH]c1=S | -3 | 22 | -15 | -12 | 72*
Cc1c2ccccc2nc2c(F)c(NCCO)c(F)c(F)c12 | 6 | -17 | -4 | 6 | 53*
CCOC(=O)c1c(C)oc2c1c(C(c1ccncc1)N1CCOCC1)c(O)c1ccccc12 (stereo not drawn) | 13 | 12 | 0 | -31 | 21
CCOC(=O)c1c(N2C(=O)C=CC2=O)sc(C)c1C | 0 | 67* | -20 | 8 | 12
O=C(c1ccc([N+](=O)[O-])cc1)N1CCN(C(=O)c2ccco2)CC1 | -8 | -9 | 0 | 7 | 8
C[C@@H]1CCCCO[C@H](CN(C)C(=O)Nc2ccc3c(c2)OCO3)[C@H](C)CN([C@@H](C)CO)C(=O)c2cc(NS(=O)(=O)c3ccc(Cl)cc3)ccc2O1 | / | 32 | / | / | /
On1ccccc1=S | -2 | 75* | / | / | /
Cc1cc(=O)oc2c(CN(C)Cc3ccccc3)c(O)ccc12 | -4 | 2 | -31 | 0 | 10
CCN(C(=O)COC(=O)CCNS(=O)(=O)c1ccccc1F)c1c(N)n(Cc2ccccc2)c(=O)[nH]c1=O | 2 | -19 | / | / | /
Cc1cccc(NCc2ccc(O)c3ncccc23)c1 | 0 | 18 | -3 | 36 | 78*
CCOc1cc(CNc2ccc(O)cc2)ccc1OCc1ccc(Cl)cc1Cl | 19 | 88* | 1 | -38 | 66*
CCn1c(C)c(C(C)=O)c(N2CCCC2)nc1=S | 2 | 5 | 4 | -6 | 57*
Cn1cnc(Sc2ncnc3nc[nH]c23)c1[N+](=O)[O-] | -8 | 61* | -16 | / | /
Cc1ccc(-n2nc3cc(C)c(N)cc3n2)cc1 | 12 | 22 | -9 | 25 | 76*
